# Measured values reported in ChEMBL document CHEMBL1124035, “1-Amino-substituted 4-methyl-5H-pyrido[4,3-b]indoles (gamma-carbolines) as tricyclic analogues of ellipticines: a new class of antineoplastic agents” (1988).
# Tests used:
# Mus musculus [1] = assay: Median survival day in B16 melanoma infected mice when a dose of 1.25 mg/kg administered intraperitoneally; format: functional; settings: route intraperitoneal
# Summary of the method: (§1)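 B16 melanoma in hybrid BD F1 mice. At D0 each mouse was inoculated ip with 0.5 mL of homogenate made from 1 g of tumour in 10 mL of physiological serum. Compounds were given ip daily at the stated doses for 9 days (D1-9), with cis-platinum 0.5 mg/kg under the same schedule as positive control.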
# Mus musculus [2] = assay: Antitumor activity against P388 cells at a dose of 10 mg/kg administered intraperitoneally to P388 leukemia model; format: functional; settings: route intraperitoneal
# Summary of the method: (§2)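 Mice were inoculated ip with 10^6 P388 leukemia cells at D0, then given a single ip drug dose on D1. Weight change was recorded. T/C % = median survival day of treated / controls × 100; survivors counted at D30; 10 mice per dose group, 20 controls.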
# Mus musculus [3] = assay: Median survival day of P388 leukemia model when a dose of 5 mg/kg administered intraperitoneally; format: functional; settings: route intraperitoneal
# Summary of the method: (§3)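 P388 leukaemia in CDF1 hybrid mice, 10 per group. At D0, 10^6 viable cells were inoculated ip, followed by a single ip dose of drug in distilled water on D1. Weight change, median survival day, T/C (treated/control median survival × 100) and survivors at D30 were recorded. Controls were 20 mice.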
# Mus musculus [4] = assay: Weight change in g when a dose of 40 mg/kg administered intraperitoneally to P388 leukemia mice model; format: functional; settings: route intraperitoneal
# Summary of the method: (§4)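 P388 model with a single ip dose. Mice (10 per group) were inoculated ip at D0 with 10^6 P388 cells and given one ip drug dose at D1. Body-weight change (g), median survival day, T/C and survivors at D30 were recorded.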
# Mus musculus [5] = assay: Median survival day in B16 melanoma infected mice when a dose of 10 mg/kg administered intraperitoneally; format: functional; settings: route intraperitoneal; summary of the method: as §1
# Mus musculus [6] = assay: Survivors at day 30 when a dose of 40 mg/kg to P388 leukemia mice model; 0/10; format: functional
# Mus musculus [7] = assay: Antitumor activity against P388 leukemia in mice at a dose of 0.625 mg/kg administered intraperitoneally for 5 days; format: functional; settings: route intraperitoneal
# Summary of the method: (§5)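 CDF1 hybrid male or female mice, 10 per group, were inoculated ip with 10^6 viable P388 cells on day 0. Drugs in distilled water were given ip (0.1 mL/10 g body weight) daily D1-5. Vehicle, 5-fluorouracil and BD 84 were given the same way. T/C = median survival day of treated / controls × 100; T/C > 128% was significant; cures counted at D60.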
# Mus musculus [8] = assay: Survivors at day 60 when a dose of 5 mg/kg to B16 melanoma infected mice; 0/10; format: functional
# Mus musculus [9] = assay: Survivors at day 60 when a dose of 2.5 mg/kg to B16 melanoma infected mice; 0/10; format: functional
# Mus musculus [10] = assay: Antitumor activity against P388 leukemia in mice at a dose of 1.25 mg/kg administered intraperitoneally for 5 days; format: functional; settings: route intraperitoneal; summary of the method: as §5
# Mus musculus [11] = assay: Antitumor activity against P388 leukemia in mice at a dose of 20 mg/kg administered intraperitoneally; format: functional, organism-based; parameters: dose 20 mg/kg; summary of the method: as §5
# Mus musculus [12] = assay: Weight change in g when a dose of 10 mg/kg administered intraperitoneally to P388 leukemia mice model; format: functional; settings: route intraperitoneal; summary of the method: as §4
# Calf thymus DNA = assay: Apparent DNA affinity constant; format: nucleic-acid assay; settings: Bos taurus
# Summary of the method: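 Apparent DNA affinity constant was measured by competition with ethidium bromide. Buffer was 20 mM Na2HPO4/NaH2PO4, 0.1 M NaCl, 1 mM EDTA, pH 7.4, with calf thymus DNA at 10 μg/mL. Values are given in 10^6 M⁻¹.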
# Mus musculus [13] = assay: Antitumor activity against P388 cells at a dose of 20 mg/kg administered intraperitoneally to P388 leukemia model; format: functional; settings: route intraperitoneal; summary of the method: as §2
# Mus musculus [14] = assay: Antitumor activity against B16 melanoma infected intraperitoneally; format: functional
# Summary of the method: (§6)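 Hybrid BD F1 mice were inoculated ip at D0 with 0.5 mL of B16 melanoma homogenate (1 g tumor in 10 mL physiological serum). Drugs were given ip daily D1-9. Cisplatin 0.5 mg/kg was the positive control under the same schedule.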
# Mus musculus [15] = assay: Survivors at day 60 when a dose of 1.25 mg/kg to B16 melanoma infected mice; 0/10; format: functional
# Mus musculus [16] = assay: Weight change in g when a dose of 2.5 mg/kg administered intraperitoneally to B16 melanoma infected mice; format: functional; settings: route intraperitoneal
# Summary of the method: (§7)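 Hybrid BDF1 mice were inoculated ip at D0 with 0.5 mL of B16 melanoma homogenate (1 g tumor in 10 mL physiological serum). Drug was given ip daily on days 1-9, with cis-platinum 0.5 mg/kg as positive control on the same schedule.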
# Mus musculus [17] = assay: Median survival day of P388 leukemia model when a dose of 40 mg/kg administered intraperitoneally to mice; format: functional; settings: route intraperitoneal; summary of the method: as §3
# Mus musculus [18] = assay: Weight change in g when a dose of 5 mg/kg administered intraperitoneally to P388 leukemia mice model; format: functional; settings: route intraperitoneal; summary of the method: as §4
# Mus musculus [19] = assay: Weight change in g when a dose of 10 mg/kg administered intraperitoneally to B16 melanoma infected mice; format: functional; settings: route intraperitoneal; summary of the method: as §7
# Mus musculus [20] = assay: Median survival day of P388 leukemia model when a dose of 20 mg/kg administered intraperitoneally; format: functional; settings: route intraperitoneal; summary of the method: as §3
# Mus musculus [21] = assay: Weight change in g when a dose of 1.25 mg/kg administered intraperitoneally to mice; format: functional; settings: route intraperitoneal; summary of the method: as §7
# Mus musculus [22] = assay: Antitumor activity against P388 leukemia in intraperitoneally for 5 days; format: functional; summary of the method: as §5
# Mus musculus [23] = assay: Median survival day in B16 melanoma infected mice when a dose of 2.5 mg/kg administered intraperitoneally; format: functional; settings: route intraperitoneal; summary of the method: as §1
# Mus musculus [24] = assay: Antitumor activity against B16 melanoma infected mice at a dose of 2.5 mg/kg administered intraperitoneally; format: functional; settings: route intraperitoneal; summary of the method: as §6
# Mus musculus [25] = assay: Weight change in g when a dose of 5 mg/kg administered intraperitoneally to B16 melanoma infected mice; format: functional; settings: route intraperitoneal; summary of the method: as §7
# Mus musculus [26] = assay: Antitumor activity against P388 leukemia in mice at a dose of 10 mg/kg administered intraperitoneally for 5 days; format: functional; settings: route intraperitoneal; summary of the method: as §5
# Mus musculus [27] = assay: Median survival day in B16 melanoma infected mice when a dose of 5 mg/kg administered intraperitoneally; format: functional; settings: route intraperitoneal; summary of the method: as §1
# Mus musculus [28] = assay: Survivors at day 30 when a dose of 20 mg/kg to P388 leukemia mice model; 0/10; format: functional; summary of the method: as §3
# Mus musculus [29] = assay: Survivors at day 60 when a dose of 10 mg/kg to B16 melanoma infected mice; 0/10; format: functional
# L1210 = assay: Ability to reduce the cell count to 50% in L1210 culture cells; format: functional; settings: Mus musculus, read-out: ID50 (the source's name)
# Summary of the method: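 L1210 cells in exponential growth in RPMI 1640 with 2 mM glutamine, penicillin/streptomycin and 10% FCS, 37 °C, 5% CO2. Drugs dissolved in distilled water were added to cells at 0.8 × 10^5 cells/mL for 48 h, then cells were counted. ID50 is the concentration halving cell proliferation versus controls, from regression of dose-response data; mean of two independent experiments.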
# Mus musculus [30] = assay: Antitumor activity against B16 melanoma infected mice at a dose of 1.25 mg/kg administered intraperitoneally; format: functional; settings: route intraperitoneal; summary of the method: as §6
# Mus musculus [31] = assay: Survivors at day 30 when a dose of 5 mg/kg to P388 leukemia mice model; 0/10; format: functional
# Mus musculus [32] = assay: Weight change in g when a dose of 20 mg/kg administered intraperitoneally to P388 leukemia mice model; format: functional; settings: route intraperitoneal; summary of the method: as §4
# Mus musculus [33] = assay: Antitumor activity against P388 leukemia in mice at a dose of 2.5 mg/kg administered intraperitoneally for 5 days; format: functional; settings: route intraperitoneal; summary of the method: as §5
# Mus musculus [34] = assay: Antitumor activity against P388 cells at a dose of 5 mg/kg administered intraperitoneally to P388 leukemia model; format: functional; settings: route intraperitoneal; summary of the method: as §2
# Mus musculus [35] = assay: Antitumor activity against B16 melanoma infected mice at a dose of 10 mg/kg administered intraperitoneally; format: functional; settings: route intraperitoneal; summary of the method: as §6
# Mus musculus [36] = assay: Antitumor activity against P388 cells at a dose of 40 mg/kg administered intraperitoneally to P388 leukemia model; format: functional; settings: route intraperitoneal; summary of the method: as §2
# Mus musculus [37] = assay: Median survival day of P388 leukemia model when a dose of 10 mg/kg administered intraperitoneally; format: functional; settings: route intraperitoneal; summary of the method: as §3
# Mus musculus [38] = assay: Survivors at day 30 when a dose of 10 mg/kg to P388 leukemia mice model; 0/10; format: functional; summary of the method: as §3
# Mus musculus [39] = assay: Antitumor activity against P388 leukemia in mice at a dose of 5 mg/kg administered intraperitoneally for 5 days; format: functional; settings: route intraperitoneal
# Summary of the method: (§8)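 CDF1 hybrid male or female mice, 10 per group, were inoculated ip on day 0 with 10^6 viable P388 leukemia cells. Drug in distilled water was given ip (0.1 mL/10 g body weight) daily on days 1-5, with vehicle, 5-fluorouracil and BD 84 controls given the same way. T/C = median survival of treated/controls × 100; T/C > 128% counted as significant.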
# Mus musculus [40] = assay: Antitumor activity against P388 leukemia in mice at a dose of 20 mg/kg administered intraperitoneally for 5 days; Nontoxic at this dose; format: functional; settings: route intraperitoneal; summary of the method: as §8
smiles,measurement,setting,value
Cc1c[nH]c(NCCCN(C)C)c2c3cc(O)ccc3nc1-2,Median survival day,Mus musculus [1],32
same,T/C,Mus musculus [2],139%
same,Median survival day,Mus musculus [3],15.3
same,Weight change,Mus musculus [4],-1.4 g
same,Median survival day,Mus musculus [5],11.7
same,Survivors,Mus musculus [6],0
same,T/C,Mus musculus [7],139%
same,Survivors,Mus musculus [8],0
same,Survivors,Mus musculus [9],0
same,T/C,Mus musculus [10],150%
same,T/C,Mus musculus [11],Toxic
same,Weight change,Mus musculus [12],0.3 g
same,K aff,Calf thymus DNA,210000 M⁻¹
same,T/C,Mus musculus [13],142%
same,T/C,Mus musculus [14],160%
same,Survivors,Mus musculus [15],0
same,Weight change,Mus musculus [16],1.8 g
same,Median survival day,Mus musculus [17],15.3
same,Weight change,Mus musculus [18],-0.1 g
same,Weight change,Mus musculus [19],0.5 g
same,Median survival day,Mus musculus [20],15.5
same,Weight change,Mus musculus [21],2.8 g
same,T/C,Mus musculus [22],186%
same,Median survival day,Mus musculus [23],38.75
same,T/C,Mus musculus [24],141%
same,Weight change,Mus musculus [25],2.4 g
same,T/C,Mus musculus [26],148%
same,Median survival day,Mus musculus [27],44
same,Survivors,Mus musculus [28],0
same,Survivors,Mus musculus [29],0
same,IC50,L1210,90 nM
same,T/C,Mus musculus [30],116%
same,Survivors,Mus musculus [31],0
same,Weight change,Mus musculus [32],-0.8 g
same,T/C,Mus musculus [33],145%
same,T/C,Mus musculus [34],139%
same,T/C,Mus musculus [35],42%
same,T/C,Mus musculus [36],139%
same,Median survival day,Mus musculus [37],15.25
same,Survivors,Mus musculus [38],0
CN(C)CCCNc1nccc2c1c1cc(O)ccc1n2C,K aff,Calf thymus DNA,120000 M⁻¹
same,T/C,Mus musculus [39],145%
same,T/C,Mus musculus [26],169%
same,IC50,L1210,190 nM
same,T/C,Mus musculus [40],173%
same,T/C,Mus musculus [33],137%
